# NR1D1 modulator = Rev-erb alpha (human) modulation | activity, % at 10 µM | AID 1259318 | hit rate 0.79% among 370,000 | Rev-erbα–FITC-DNA binding, fluorescence polarization, 90 min;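 active means activity above about 14%, limit read from the data; passing the limit was not always enough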;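 further: 0% = DMSO wells with 35 nM protein and 100% = DMSO wells with 750 nM protein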
# Target sequence (P20393 whole entry, looked up): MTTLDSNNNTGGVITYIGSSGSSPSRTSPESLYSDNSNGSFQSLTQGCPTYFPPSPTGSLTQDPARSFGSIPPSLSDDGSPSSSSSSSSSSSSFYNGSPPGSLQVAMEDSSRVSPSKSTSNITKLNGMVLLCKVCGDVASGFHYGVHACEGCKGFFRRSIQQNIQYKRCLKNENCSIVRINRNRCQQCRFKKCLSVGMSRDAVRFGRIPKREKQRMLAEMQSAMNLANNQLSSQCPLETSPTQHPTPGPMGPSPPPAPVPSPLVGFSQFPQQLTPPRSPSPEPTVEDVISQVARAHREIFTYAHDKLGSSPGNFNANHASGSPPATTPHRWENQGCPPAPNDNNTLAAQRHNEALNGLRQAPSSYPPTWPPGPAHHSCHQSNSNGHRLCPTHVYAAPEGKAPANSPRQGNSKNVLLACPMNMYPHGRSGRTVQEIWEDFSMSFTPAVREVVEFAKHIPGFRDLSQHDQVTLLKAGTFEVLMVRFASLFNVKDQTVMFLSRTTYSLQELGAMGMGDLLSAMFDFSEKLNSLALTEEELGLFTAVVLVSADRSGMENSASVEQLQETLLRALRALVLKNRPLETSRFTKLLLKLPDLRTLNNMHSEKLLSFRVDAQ
# NR2E3 ag-1 = agonists of human nuclear receptor NR2E3; Q9Y5X4; GST-NR2E3/biotin-RetCOR TR-FRET, 1536-well; inhibition of corepressor binding, % at 4.78 µM; hit rate 0.12% among 320,000; AID 2300;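 active means percent inhibition above the cutoff of mean plus 3 SD of all tested compounds, set per screening campaign, cut at about 20% in these data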;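 further: 0% = DMSO wells and 100% = biotin wells as full block of FRET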
#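 Material: NR2E3–RetCOR corepressor complex | Quantity: 1.35 nM GST-tagged NR2E3 final | Schedule: 5 h at 4 °C | Replication: Singlicate compound wells | Reagent: RetCOR corepressor, biotinylated, 7 nM | Controls: Biotin wells as high control, 0.6% DMSO wells as low control | Signal: TR-FRET, Eu(K)-anti-GST donor, streptavidin-D2 acceptor, ex 340, em 617/671 nm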
# PG9 Ab binder = binds the HIV-1 gp120 antibody PG9; TR-FRET gp120-PG9 antibody binding; inhibition, % at 6.7 µM; hit rate 0.43% among 360,000; AID 624416; in the data active means inhibition above about 8.5%
# rCAG RNA binder = r(CAG) repeat RNA binding; TO-PRO-1 dye displacement fluorescence; inhibition, % at 3 µM; hit rate 1.3% among 370,000; AID 651821;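 active means inhibition above the plate cutoff, the mean of all test compounds on that plate plus 3 SD, cut at about 35% in these data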;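 further: 0% = DMSO alone and 100% = 100 µM mitoxantrone as full dye displacement; higher means more dye released from RNA so lower well fluorescence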
# NR2E3 ag-2 = activates human NR2E3 receptor; CHO-S Gal4-NCOR/VP16-NR2E3 two-hybrid, luciferase; Q9Y5X4; AID 602229; hit rate 0.35% among 360,000; inhibition of corepressor binding, % at 3.98 µM;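 active means inhibition above the mean of all tested compounds plus 3 SD, cut at about 70% in these data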;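 further: 0% = DMSO with NR2E3 transfected cells and 100% = cells lacking NR2E3 construct; higher means lower luciferase signal from less NR2E3 corepressor binding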
# NR1D1 mod conf = confirmation of modulators of human Rev-erb alpha DNA binding. shares compounds with NR1D1 modulator. activation, % at 25 µM. hit rate 61% among 3,000. Rev-erb alpha FITC-DNA binding, fluorescence polarization, 90 min. AID 1259319;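 active means activation at or above a set limit, or at least 3 SD above the negative control mean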;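 further: 0% = 35 nM protein with DMSO and 100% = 750 nM protein high control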
# RORg counter = affects RORgamma DNA binding in a Rev-erb alpha counter-screen; IC50, µM; AID 1259320; hit rate 8% among 910; shares compounds with NR1D1 modulator; purified RORgamma protein-FITC-DNA binding, fluorescence polarization;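 active means Compounds whose fitted half-maximal concentration for disrupting protein-DNA binding is below 10 micromolar; the record names Rev-erb in its text, so the target is in doubt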
# The depositor's hits bear a star; · = not tested or not shown. The list is not random: actives were taken first. Their share in the collection is about 2.6%.
SMILES,NR1D1 modulator,NR2E3 ag-1,PG9 Ab binder,rCAG RNA binder,NR2E3 ag-2,NR1D1 mod conf,others
C/C(=N\NC(=S)NC1CCCCC1)c1ccc(O)cc1,-1,3,-1,0,0,·,
O=S(=O)(c1ccccc1)c1cnn2c(C(F)(F)F)cc(-c3ccc(F)cc3)nc12,24*,5,-1,0,3,-7,
Cc1noc(NS(=O)(=O)c2ccc(N/C=C\C(=O)c3ccccc3)cc2)c1C,2,0,-2,15,-21,·,
Cc1cc(C(=O)Nc2ccccc2C(=O)O)ccc1NC(=O)COc1ccccc1Cl,-5,4,0,12,-18,·,
O=c1cc(CN(Cc2ccccc2)Cc2ccccc2)c2ccccc2o1,22*,·,-1,6,-14,9,
COc1ccc(OC)c(/C=C2\S/C(=N/NC(=O)c3ccc4ccccc4c3)NC2=O)c1,3,0,-1,16,-2,·,
CCCSc1nc(N)c(C#N)c(-c2ccc(C)cc2)c1C#N,66*,7,7,-2,3,32*,
COc1ccc(Cc2nc3ccccc3n2CC(=O)N/N=C/c2ccc(C)cc2O)cc1OC,34*,-1,-1,2,-26,45*,RORg counter=>40
COc1ccc2oc(C(=O)OCC(=O)/C(C#N)=C(\C)N)c(C)c2c1,20*,1,0,1,4,14,
CN(C)/C=C/c1oc2ccc(O)cc2c1[N+](=O)[O-],37*,-12,-27,11,-39,17,
CCOC(=O)CC1(C)c2nc(NC(C)=O)sc2Cc2sc(NC(C)=O)nc21,-3,·,0,1,-11,·,
Cc1ccccc1NC(=O)Nc1ccc2c(c1)C(=O)N(C)[C@H]1CC[C@H](CC(=O)NCC3CC3)O[C@@H]1CO2,30*,·,·,2,·,14*,
O=C(N[C@@H](Cc1cccnc1)C(=O)N1CCC[C@H]1C(=O)NCCc1ccccc1Cl)C1CCCC1,-1,·,3,0,·,·,
O=C(CSc1nc(-c2ccccc2F)nc2nc[nH]c12)Nc1c(Cl)cc(Cl)cc1Cl,38*,-1,0,1,·,11,
CCSC1=C(C#N)C2(CCCCC2)C2=C(CC(C)(C)CC2=O)N1,22*,3,0,-4,-34,2,
CCOC(=O)c1sc(=NC(=O)c2ccc(S(=O)(=O)N(C)c3ccccc3)cc2)n(C)c1C,37*,3,-1,6,16,29*,
COc1ccc2c(COC(=O)c3ccc(C)c(S(=O)(=O)N4CCOCC4)c3)cc(=O)oc2c1,21*,·,-1,11,-10,26*,
O=C(CN1C(=O)c2ccccc2S1(=O)=O)c1ccc(F)cc1,1,2,0,-1,19,·,
C[C@@H]1CC[C@H]2[C@@H](C)C(O)O[C@@H]3OC4(C)CC[C@@H]1[C@]32OO4 (stereo not given in full),-3,·,·,·,·,·,
CCOC(=O)c1sc(NC(=O)c2ccccc2F)c(C(N)=O)c1C,20*,-6,8,3,-4,13,
CC(=O)c1ccc(NC(=O)c2ccc(S(=O)(=O)N3CCCC3)cc2)cc1,4,1,-3,0,-3,·,
Cc1ccc(NC(=O)/C(=C\c2ccc([N+](=O)[O-])cc2)NC(=O)c2ccccc2)cc1,1,0,1,8,-10,·,
COC(=O)c1c(-c2cccc3ccccc23)csc1NC(=O)Cc1ccc(OC)c(OC)c1,20*,2,-1,9,24,30*,
CC(O)(c1cccnc1)c1nc(-c2cc(F)cc(F)c2)cs1 (stereo not given),1,·,1,2,3,·,
O=c1[nH]c(S)c(/C=C2\C=Nc3ccccc32)s1,8,-2,-10,11,-25,·,
SMILES,NR1D1 modulator,NR2E3 ag-1,PG9 Ab binder,rCAG RNA binder,NR2E3 ag-2,NR1D1 mod conf,others
CCOc1ccc2[nH]c3c(=O)n(CCC4=CCCCC4)cnc3c2c1,19*,3,-2,2,-14,0,
COc1cccc(C(C)(O)c2nc(-c3ccccc3)cs2)c1 (stereo not given),-4,·,-1,-1,3,·,
Nc1nonc1-c1nc2ccccc2n1CC(=O)N/N=C/c1ccc(-c2ccccc2C(=O)O)o1,-11,0,-1,29,-12,·,
CCC(=O)N=c1sc2cc([N+](=O)[O-])ccc2n1CCOC,11,-4,0,-1,-8,·,
Oc1ccccc1N=N/C(=N/Nc1ccccc1O)c1ccccc1,5,2,0,19,-34,·,
Cc1ccc(OC(=O)CCC(=O)Nc2ccc(S(=O)(=O)Nc3cc(C)on3)cc2)cc1,3,1,-1,-1,10,·,
CCOC(=O)Cn1c(=NC(=O)c2nc3ccccc3s2)sc2cc(S(N)(=O)=O)ccc21,48*,-66,-11,9,8,29*,
CCCCCCSc1ccc(-c2nc3ccc(Cl)cn3c2NC2CCCCC2)cc1,23*,·,1,1,-13,22*,
COc1cccc(-c2nc(CS(=O)(=O)CC(=O)NCc3ccc(Cl)cc3)c(C)o2)c1,29*,-3,3,0,-22,32*,RORg counter=>40
CCCCNC(=O)C[C@@H]1C(=O)N2CCCC3=C2[C@@]1(C(=O)OCC)CCC3,-1,·,·,-1,·,·,
C[C@@H]1COC(=O)[C@H](Cc2ccc(F)cc2)C/C=C\C[C@@H](CC(=O)NCCO)C(=O)N1,3,·,2,-8,-18,·,
CCCCCCn1c(=O)n2n(c1=O)[C@@H]1CN(S(=O)(=O)c3ccc(C)cc3)C[C@]1(O)[C@@H](OC(=O)NCc1ccco1)C2,-1,·,0,3,-9,·,
COC(=O)C1CCCCN1C(=O)c1cc(COc2cccc3cccnc23)on1 (stereo not given),-1,0,-2,-7,-11,·,
CCCS(=O)(=O)c1c(S(=O)(=O)CCC)c2ccc(C(N)=O)cn2c1C(=O)c1ccc(F)cc1,-3,2,-1,-1,-38,·,
COc1ccc2nc(SCC(=O)N3CCCCCC3)c(C#N)cc2c1,6,-1,2,-4,0,·,
C[C@H]1CN(c2ccccc2)C(=O)[C@@H]1CC(=O)Nc1ccccc1,-3,·,-1,-1,-20,·,
O=C1OC2(c3ccc(O)cc3Oc3cc(O)ccc32)c2ccccc21,691*,·,·,·,·,596*,
COC(=O)C1=C(C)N(Cc2ccccc2C(F)(F)F)C(=NCc2cc(OC)c(OC)c(OC)c2)NC1c1ccc(Cl)cc1 (stereo not given),9,·,0,2,·,·,
